Columns and labels:
[1] = Cell viability assay; type: cell-based; settings: human, HFF cells; for viability at 7 days, 10 µM: Cell‐based assays [at 10 μM] Cell viability %, triplicate, mean
[2] = target: T1, HCMV pUL89‐C (Human cytomegalovirus, UniProt P16732); test: In vitro pUL89‐C endonuclease assay; type: biochemical; settings: for inhibition at 10 µM: read-out: Nuclease inhibition % at 10 μM; for IC50: IC50, dose response, duplicate
T1 sequence (P16732 418-674 limits assumed): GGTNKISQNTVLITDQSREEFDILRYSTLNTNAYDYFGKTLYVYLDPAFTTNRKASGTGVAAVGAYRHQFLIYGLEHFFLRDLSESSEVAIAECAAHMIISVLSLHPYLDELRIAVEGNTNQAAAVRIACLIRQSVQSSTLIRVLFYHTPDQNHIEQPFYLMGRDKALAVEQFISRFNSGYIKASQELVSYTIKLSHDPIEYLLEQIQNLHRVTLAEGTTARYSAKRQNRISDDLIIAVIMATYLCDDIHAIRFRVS

[3] = target: T2, pUL89‐C (Human cytomegalovirus, UniProt P16732); test: pUL89‐C thermal shift assay; type: binding, Human cytomegalovirus (HCMV); settings: 20 μM compound, compared to DMSO control
T2 sequence (P16732 418-674 limits assumed): T1 sequence (P16732 418-674 limits assumed)
Procedure, shortened: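 pUL89-C was expressed in E. coli and Ni-purified via a C-terminal His tag. Test compound (20 μM) was incubated with 4 μg of this protein in 5 mM MnCl2, 30 mM Tris pH 8, 50 mM NaCl for 25 min at room temperature, with 1% DMSO final. Sypro Orange was the dye. ΔTm is the mean derivative Tm vs DMSO vehicle, triplicates, with at least two independent determinations.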

[4] = system: HCMV ADCREGFP virus; test: HCMV replication assay; type: cell-based, Human cytomegalovirus (HCMV); settings: HFF cells, triplicate, mean

| SMILES | CC50 at 7 days [1] [µM] | inhibition at 10 µM [2] [%] | viability at 7 days, 10 µM [1] [%] | ΔTm (thermal shift) [3] | IC50 [2] [µM] | Cell‐based assays [at 10 μM] Inhibition % [4] |
| --- | --- | --- | --- | --- | --- | --- |
| Nc1nc(O)c2ncn(COC(CO)CO)c2n1 [Compound 1, ganciclovir, reference compound] | > 50 | – | – | – | – | – |
| COC(=O)c1nc(Cl)c2cccnc2c1O [Compound 13] | – | 16 ± 2.5 | 96 ± 1 | – | – | – |
| O=C(O)c1nc(-c2ccc(C(F)(F)F)cc2)c2cccnc2c1O [Compound 14] | – | 19 ± 0.1 | 97 ± 0.9 | – | – | – |
| O=C(NCc1ccc(F)cc1)c1nc(Cl)c2cccnc2c1O [Compound 15a] | 60 ± 2.4 | 49 ± 4.7 | 97 ± 2.3 | > 0 | 4.3 ± 1.2 | – |
| O=C(NCc1ccc(Cl)c(Cl)c1)c1nc(Cl)c2cccnc2c1O [Compound 15b] | > 50 | 33 ± 5.3 | 95 ± 1 | – | 13 ± 3.8 | – |
| O=C(NCc1ccc(F)c(Cl)c1)c1nc(Cl)c2cccnc2c1O [Compound 15c] | – | 15 ± 2 | 100 ± 5.7 | – | – | – |
| Cc1ccc(CNC(=O)c2nc(Cl)c3cccnc3c2O)cc1 [Compound 15d] | > 50 | 66 ± 13 | 96 ± 1.5 | > 0 | – | – |
| COCCNC(=O)c1nc(Cl)c2cccnc2c1O [Compound 15f] | – | 51 ± 14 | 96 ± 2.1 | – | 5.7 ± 0.39 | insignificant |
| Cc1ccc(CNC(=O)c2nc(-c3ccccc3)c3cccnc3c2O)cc1 [Compound 16a] | > 100 | 71 ± 2.4 | 99 ± 2.6 | > 0 | – | – |
| COc1cccc(-c2nc(C(=O)NCc3ccc(C)cc3)c(O)c3ncccc23)c1 [Compound 16b] | > 60 | 52 ± 3.6 | 76 ± 1.7 | – | 24 ± 5.4 | – |
| O=C(NCc1ccc(F)cc1)c1nc(-c2ccccc2F)c2cccnc2c1O [Compound 16d] | – | 17 ± 8.7 | ≤ 70 | – | – | – |
| O=C(NCc1ccc(F)cc1)c1nc(-c2cccc(Cl)c2)c2cccnc2c1O [Compound 16e] | – | 8.2 ± 1.9 | ≤ 70 | – | – | – |

From article PMC9463105 (Chemmedchem, 2022)
